Assay results published in ChEMBL document CHEMBL1141864, “Structure-activity relationships in 1,4-benzodioxan-related compounds. 8.(1) {2-[2-(4-chlorobenzyloxy)phenoxy]ethyl}-[2-(2,6-dimethoxyphenoxy)ethyl]amine (clopenphendioxan) as a tool to highlight the involvement of alpha1D- and alpha1B-adrenoreceptor subtypes in the regulation of human PC-3 …” (J Med Chem, 2005).
Activity calls are given as the source filed them. The rule behind the calls is not given here.

Tests used:
[1] = molecular target: T1, Alpha-1A adrenergic receptor (Rattus norvegicus) (UniProt P43140); test: ADRA1A blocking activity assessed by antagonism of (-)-NE induced contractions on isolated rat prostatic vas deferens; assay type: functional, tissue-based
T1 sequence (whole entry): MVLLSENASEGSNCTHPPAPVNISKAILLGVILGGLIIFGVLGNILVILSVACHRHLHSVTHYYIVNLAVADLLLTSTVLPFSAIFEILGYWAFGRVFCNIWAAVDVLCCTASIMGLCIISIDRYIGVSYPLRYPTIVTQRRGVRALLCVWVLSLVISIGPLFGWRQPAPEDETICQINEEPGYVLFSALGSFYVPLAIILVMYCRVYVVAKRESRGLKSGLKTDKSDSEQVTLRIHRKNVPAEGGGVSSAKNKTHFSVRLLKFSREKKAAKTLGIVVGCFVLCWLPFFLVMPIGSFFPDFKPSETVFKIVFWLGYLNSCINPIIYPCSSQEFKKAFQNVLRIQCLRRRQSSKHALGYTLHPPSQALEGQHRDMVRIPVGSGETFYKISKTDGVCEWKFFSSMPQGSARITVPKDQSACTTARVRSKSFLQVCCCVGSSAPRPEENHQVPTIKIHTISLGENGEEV
Method in brief: (§1)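 Isolated rat tissue: each antagonist concentration tested four times over 0.01–1 μM; pK_B calculated by van Rossum method from shifts of (-)-noradrenaline contraction curves (vas deferens, α1A; thoracic aorta, α1D) or (-)-phenylephrine contraction curves (spleen, α1B).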

[2] = molecular target: T2, Alpha-1B adrenergic receptor (Rattus norvegicus) (UniProt P15823); test: ADRA1B blocking activity assessed by antagonism of (-)-phenylephrine induced contractions on isolated rat spleen; assay type: functional, tissue-based; method in brief: as §1
T2 sequence (whole entry): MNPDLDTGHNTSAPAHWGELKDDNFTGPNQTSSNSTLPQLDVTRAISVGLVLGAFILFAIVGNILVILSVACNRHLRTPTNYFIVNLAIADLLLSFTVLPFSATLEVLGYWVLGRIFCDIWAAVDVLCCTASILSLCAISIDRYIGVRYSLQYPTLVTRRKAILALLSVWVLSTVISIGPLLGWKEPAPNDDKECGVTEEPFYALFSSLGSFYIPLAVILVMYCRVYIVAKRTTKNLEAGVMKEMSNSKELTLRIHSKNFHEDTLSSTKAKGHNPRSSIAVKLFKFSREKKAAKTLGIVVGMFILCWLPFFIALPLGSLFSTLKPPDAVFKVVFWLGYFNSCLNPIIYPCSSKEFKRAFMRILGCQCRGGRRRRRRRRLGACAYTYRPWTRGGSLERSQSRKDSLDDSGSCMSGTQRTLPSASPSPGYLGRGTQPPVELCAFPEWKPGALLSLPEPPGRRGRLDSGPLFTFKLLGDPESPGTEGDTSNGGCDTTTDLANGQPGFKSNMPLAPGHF

[3] = molecular target: T3, Alpha-1D adrenergic receptor (Rattus norvegicus) (UniProt P23944); test: ADRA1D blocking activity assessed by antagonism of (-)-NE induced contractions on isolated rat thoracic aorta; assay type: functional, tissue-based; method in brief: as §1
T3 sequence (whole entry): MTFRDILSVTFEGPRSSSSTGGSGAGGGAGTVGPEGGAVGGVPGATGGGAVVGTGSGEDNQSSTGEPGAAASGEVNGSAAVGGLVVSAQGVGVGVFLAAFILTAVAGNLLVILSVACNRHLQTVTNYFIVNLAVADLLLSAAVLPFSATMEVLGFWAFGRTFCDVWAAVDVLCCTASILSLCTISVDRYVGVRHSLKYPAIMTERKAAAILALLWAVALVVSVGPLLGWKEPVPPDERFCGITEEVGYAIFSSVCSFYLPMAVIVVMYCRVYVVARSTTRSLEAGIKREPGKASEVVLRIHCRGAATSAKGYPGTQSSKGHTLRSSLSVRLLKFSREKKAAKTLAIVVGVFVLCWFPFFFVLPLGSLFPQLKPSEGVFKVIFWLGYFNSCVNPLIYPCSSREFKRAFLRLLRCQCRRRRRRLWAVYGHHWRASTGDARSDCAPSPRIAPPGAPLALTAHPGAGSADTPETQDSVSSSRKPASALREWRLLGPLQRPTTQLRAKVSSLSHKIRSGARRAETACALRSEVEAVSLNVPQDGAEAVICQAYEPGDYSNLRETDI

PC-3 [4] = test: Cytotoxic activity on human PC3 prostate cancer cells by SRB assay; assay type: functional; details: Homo sapiens, PC-3
Method in brief: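 NCI-protocol SRB assay on PC-3 cells grown in DMEM/10% FBS/2 mM glutamine. Seeded 24 h, then compounds in medium for 48 h at 37 °C, 5% CO2, in quadruplicate. A time-zero plate was read. Cells TCA-fixed, stained with 0.4% SRB, absorbance at 520 nm. GI50, TGI and LC50 interpolated from % growth versus log concentration.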

PC-3 [5] = test: Ability to stimulate PC3 cell proliferation by BrdU incorporation using colorimetric ELISA at 10 uM; assay type: functional, Homo sapiens
Method in brief: (§2)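 PC-3 cells (DMEM, 10% FBS, 2 mM L-glutamine) seeded at 7 × 10⁴/well, settled 24 h at 37 °C, 5% CO₂. NE added (0, 0.1, 1, 10, 50 μM) for 16 h. BrdU present during the last 4 h; incorporation read by colorimetric BrdU cell-proliferation ELISA. Expressed as % growth vs untreated. Mean ± SD of three separate experiments.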

PC-3 [6] = test: Ability to stimulate PC3 cell proliferation by BrdU incorporation using colorimetric ELISA at 50 uM; assay type: functional, Homo sapiens; method in brief: as §2
PC-3 [7] = test: Inhibition of NE-induced increase of PC3 cell proliferation using ELISA BrdU; assay type: functional, cell-based; details: Homo sapiens
Method in brief: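 PC-3 cells (7×10^4/well) plated 24 h, then given noradrenaline (0–50 μM) alone or with antagonist (1 μM, or 0.5 μM for one compound) for 16 h. BrdU added for the last 4 h and read by colorimetric ELISA as % growth; mean ± SD of three experiments.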

SMILES | pKb [1] | pKb [2] | pKb [3] | GI50 (PC-3 [4]) [µM] | LC50 (50% lethal concentration) (PC-3 [4]) [µM] | TGI (PC-3 [4]) [µM] | Activity (PC-3 [5]) [%] | Activity (PC-3 [6]) [%] | Activity (PC-3 [7])
COc1cccc(OC)c1OCCNCCOc1ccccc1OCc1ccc(OC(C)C)cc1 | 8.17 | 8.62 | 9.14 | 2 | 63.1 | 17.8 |  |  | 
NC[C@H](O)c1ccc(O)c(O)c1 [NOREPINEPHRINE] |  |  |  |  |  |  | 33 | 65 | 
CCOc1ccc(COc2ccccc2OCCNCCOc2c(OC)cccc2OC)cc1 | 8.5 | 8.23 | 9.11 | 5.2 | 51.3 | 18.2 |  |  | 
COc1cc2nc(N3CCN(C(=O)C4COc5ccccc5O4)CC3)nc(N)c2cc1OC (centres undefined) [DOXAZOSIN] | 8.69 | 9.51 | 8.97 |  |  | 49 |  |  | inactive
